How the values were obtained:
[1] = target: T1, Membrane-associated tyrosine- and threonine-specific cdc2-inhibitory kinase (Homo sapiens, UniProt Q99640)
T1 sequence (Q99640 whole entry): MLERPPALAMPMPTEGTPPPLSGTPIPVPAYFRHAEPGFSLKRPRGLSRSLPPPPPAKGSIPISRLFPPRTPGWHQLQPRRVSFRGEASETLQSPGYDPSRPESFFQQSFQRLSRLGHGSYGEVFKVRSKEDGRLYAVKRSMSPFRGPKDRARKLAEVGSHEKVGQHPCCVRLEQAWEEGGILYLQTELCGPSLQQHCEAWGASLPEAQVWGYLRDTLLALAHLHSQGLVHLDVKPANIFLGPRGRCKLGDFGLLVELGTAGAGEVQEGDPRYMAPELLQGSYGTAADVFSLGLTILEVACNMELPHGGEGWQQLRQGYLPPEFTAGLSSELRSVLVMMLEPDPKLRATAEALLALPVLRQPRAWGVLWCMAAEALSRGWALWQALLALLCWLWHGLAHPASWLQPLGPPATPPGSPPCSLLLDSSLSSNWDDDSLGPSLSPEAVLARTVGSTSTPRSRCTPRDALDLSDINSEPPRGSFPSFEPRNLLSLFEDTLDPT

[2] = target: Wee1-like protein kinase (Homo sapiens, UniProt P30291); experiment: Inhibition of WEE1 (unknown origin)
[3] = Plasma protein binding in rat at 1 uM
[4] = rat, in vivo, iv, 1 mg/kg, 24 h
[5] = rat, in vivo, po, 5 mg/kg, 24 h
[6] = target: Cytochrome P450 2D6 (Homo sapiens, UniProt P10635); experiment: Inhibition of CYP2D6 (unknown origin)
[7] = target: Cytochrome P450 2C9 (Homo sapiens, UniProt P11712); experiment: Inhibition of CYP2C9 (unknown origin)
[8] = Apparent permeability across apical to basolateral side in human Caco-2 cells
[9] = target: Cytochrome P450 3A4 (Homo sapiens, UniProt P08684); experiment: Inhibition of CYP3A4 (unknown origin)
[10] = Metabolic stability in human hepatocytes assessed as intrinsic clearance measured per 10^6 cells
[11] = target: T2, Ephrin type-B receptor 3 (Homo sapiens, UniProt P54753); experiment: Inhibition of full length Nano-luc fused EPHB3 in human HEK-293T cells incubated for 2 hrs by cell based NanoBRET target engagement assay
T2 sequence (P54753 whole entry): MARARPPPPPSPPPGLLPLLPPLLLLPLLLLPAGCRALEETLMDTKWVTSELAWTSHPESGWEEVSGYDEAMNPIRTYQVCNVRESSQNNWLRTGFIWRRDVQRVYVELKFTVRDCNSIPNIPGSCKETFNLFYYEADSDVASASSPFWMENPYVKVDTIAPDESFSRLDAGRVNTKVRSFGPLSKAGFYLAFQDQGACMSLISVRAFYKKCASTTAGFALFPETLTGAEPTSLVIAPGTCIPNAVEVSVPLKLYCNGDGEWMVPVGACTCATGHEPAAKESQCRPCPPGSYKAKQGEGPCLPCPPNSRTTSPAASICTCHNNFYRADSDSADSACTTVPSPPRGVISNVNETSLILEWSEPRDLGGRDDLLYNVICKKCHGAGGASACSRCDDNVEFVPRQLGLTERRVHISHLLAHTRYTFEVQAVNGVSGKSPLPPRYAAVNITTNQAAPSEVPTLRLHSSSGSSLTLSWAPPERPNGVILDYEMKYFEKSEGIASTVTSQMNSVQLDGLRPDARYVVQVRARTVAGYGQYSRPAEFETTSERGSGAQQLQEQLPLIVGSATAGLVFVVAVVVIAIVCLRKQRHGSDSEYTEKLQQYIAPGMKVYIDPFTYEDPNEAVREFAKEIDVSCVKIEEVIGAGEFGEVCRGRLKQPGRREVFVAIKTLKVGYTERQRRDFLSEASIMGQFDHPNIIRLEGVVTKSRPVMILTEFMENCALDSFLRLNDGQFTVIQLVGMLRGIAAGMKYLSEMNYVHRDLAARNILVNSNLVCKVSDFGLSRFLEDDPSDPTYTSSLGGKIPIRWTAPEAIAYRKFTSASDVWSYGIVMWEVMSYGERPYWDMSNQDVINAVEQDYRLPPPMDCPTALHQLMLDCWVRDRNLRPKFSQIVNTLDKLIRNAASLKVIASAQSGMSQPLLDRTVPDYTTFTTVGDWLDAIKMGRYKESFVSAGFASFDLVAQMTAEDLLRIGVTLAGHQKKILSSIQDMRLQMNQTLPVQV
Summary of the method: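 HEK293T cells transiently transfected with the NanoLuc–kinase fusion vector plus carrier DNA and left overnight at 37 °C/5% CO2. Cells were resuspended in phenol red-free Opti-MEM at 17000 cells/well with the tracer. They were then exposed to compound for 2 h at 37 °C, and substrate/inhibitor mix was added. Acceptor (610 nm) and donor (450 nm) emissions were read.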

Chain of Wee1-like protein kinase (P30291 whole entry): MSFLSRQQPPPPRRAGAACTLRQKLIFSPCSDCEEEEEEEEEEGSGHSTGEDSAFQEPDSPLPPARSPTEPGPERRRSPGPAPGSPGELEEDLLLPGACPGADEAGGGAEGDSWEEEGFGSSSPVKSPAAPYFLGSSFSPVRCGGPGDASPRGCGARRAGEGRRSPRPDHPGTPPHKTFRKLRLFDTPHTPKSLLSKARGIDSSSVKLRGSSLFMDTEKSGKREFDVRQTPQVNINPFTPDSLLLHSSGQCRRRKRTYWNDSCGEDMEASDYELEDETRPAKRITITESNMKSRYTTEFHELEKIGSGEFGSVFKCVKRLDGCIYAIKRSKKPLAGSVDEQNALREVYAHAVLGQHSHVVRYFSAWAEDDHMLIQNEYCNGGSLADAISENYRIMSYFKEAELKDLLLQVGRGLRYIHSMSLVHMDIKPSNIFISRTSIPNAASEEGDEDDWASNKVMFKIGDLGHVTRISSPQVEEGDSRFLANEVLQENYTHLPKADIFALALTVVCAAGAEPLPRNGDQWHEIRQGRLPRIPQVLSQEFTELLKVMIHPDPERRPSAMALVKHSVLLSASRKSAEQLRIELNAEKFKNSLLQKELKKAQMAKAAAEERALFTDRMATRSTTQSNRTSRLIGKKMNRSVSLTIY
Chain of Cytochrome P450 3A4 (P08684 whole entry): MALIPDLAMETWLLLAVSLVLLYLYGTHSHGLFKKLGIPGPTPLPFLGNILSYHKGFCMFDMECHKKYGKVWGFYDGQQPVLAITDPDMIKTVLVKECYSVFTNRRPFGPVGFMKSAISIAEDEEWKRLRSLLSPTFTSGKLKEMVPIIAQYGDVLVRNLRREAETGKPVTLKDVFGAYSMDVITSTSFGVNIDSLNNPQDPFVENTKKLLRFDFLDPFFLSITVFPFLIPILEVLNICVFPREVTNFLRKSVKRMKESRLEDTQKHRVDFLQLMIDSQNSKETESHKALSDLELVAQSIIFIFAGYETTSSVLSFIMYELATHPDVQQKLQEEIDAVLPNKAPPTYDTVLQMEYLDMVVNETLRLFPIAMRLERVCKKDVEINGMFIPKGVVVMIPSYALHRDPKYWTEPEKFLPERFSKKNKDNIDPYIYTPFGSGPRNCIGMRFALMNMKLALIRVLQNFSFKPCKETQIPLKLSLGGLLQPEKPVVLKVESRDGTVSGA
Chain of Cytochrome P450 2C9 (P11712 whole entry): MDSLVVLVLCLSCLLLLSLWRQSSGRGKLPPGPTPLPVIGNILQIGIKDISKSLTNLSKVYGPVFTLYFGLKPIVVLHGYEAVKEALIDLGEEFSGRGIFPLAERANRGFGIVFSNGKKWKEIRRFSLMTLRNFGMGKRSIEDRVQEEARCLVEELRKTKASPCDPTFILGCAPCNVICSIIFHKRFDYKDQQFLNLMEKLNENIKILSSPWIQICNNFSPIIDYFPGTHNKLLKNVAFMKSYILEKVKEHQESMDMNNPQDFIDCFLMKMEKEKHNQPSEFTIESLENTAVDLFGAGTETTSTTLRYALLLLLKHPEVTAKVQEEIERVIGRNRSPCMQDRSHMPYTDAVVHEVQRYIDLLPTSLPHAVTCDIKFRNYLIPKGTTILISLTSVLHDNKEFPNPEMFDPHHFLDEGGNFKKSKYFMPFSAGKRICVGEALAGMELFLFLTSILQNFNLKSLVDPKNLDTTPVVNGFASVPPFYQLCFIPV
Chain of Cytochrome P450 2D6 (P10635 whole entry): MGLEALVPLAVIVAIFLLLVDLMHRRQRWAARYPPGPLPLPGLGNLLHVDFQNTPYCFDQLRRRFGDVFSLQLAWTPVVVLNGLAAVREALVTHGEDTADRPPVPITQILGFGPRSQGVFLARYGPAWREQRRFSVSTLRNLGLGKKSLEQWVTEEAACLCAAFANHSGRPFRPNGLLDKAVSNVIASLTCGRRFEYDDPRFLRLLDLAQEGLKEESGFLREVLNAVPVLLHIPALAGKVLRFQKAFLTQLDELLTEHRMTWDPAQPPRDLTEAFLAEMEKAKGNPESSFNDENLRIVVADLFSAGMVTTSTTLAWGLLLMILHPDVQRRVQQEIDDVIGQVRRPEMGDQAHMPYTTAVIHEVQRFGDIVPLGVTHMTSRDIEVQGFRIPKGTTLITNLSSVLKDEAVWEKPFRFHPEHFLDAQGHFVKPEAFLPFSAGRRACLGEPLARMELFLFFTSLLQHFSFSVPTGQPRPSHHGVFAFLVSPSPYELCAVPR

Cc1ccc(O)c(C)c1-n1c(N)c(C(N)=O)c2nc3cccc(C4=CCCC4)c3nc21
IC50 [1]: < 3 nM

Cc1c(O)cccc1-n1c(N)c(C(N)=O)c2nc3ccccc3nc21
IC50 [2]: 2200 nM

Cc1cnc2c(c1)c(C(N)=O)c(N)n2-c1c(C)ccc(O)c1C
PPB [3]: 73.8%
CL free [4]: 76 mL/min/kg
F [5]: 62%

NC(=O)c1c(N)n(-c2c(Cl)ccc(O)c2Cl)c2nc3ccccc3nc12
IC50 [2]: 220 nM

NC(=O)c1c(N)n(-c2cccc(O)c2)c2nc3ccccc3nc12
IC50 [2]: 19600 nM

Cc1ccc(O)c(C)c1-n1c(N)c(C(N)=O)c2nc3cccc(-c4ccnn4C)c3nc21
IC50 [1]: < 3 nM

Cc1ccc(O)c(C)c1-n1c(N)c(C(N)=O)c2nc3ccccc3nc21
IC50 [2]: 580 nM

Cc1ccc(O)c(C)c1-n1c(N)c(C(N)=O)c2nc(N3CCOCC3)cnc21
IC50 [6]: > 30 µM
IC50 [7]: > 30 µM
Papp [8]: 5.8 10^-6 cm/s
IC50 [9]: > 30 µM
PPB [3]: 62.8%
CLH [10]: < 3 µL/min
CL free [4]: 151 mL/min/kg
F [5]: 18%

Cc1ccc(O)c(Cl)c1-n1c(N)c(C(N)=O)c2nc3ccccc3nc21
IC50 [2]: 940 nM
IC50 [11]: 7 nM

Cc1ccc(O)c(C)c1-n1c(N)c(C(N)=O)c2cc(C3CC3)cnc21
PPB [3]: 80.3%
CL free [4]: 170 mL/min/kg
F [5]: 28%

Cc1ccc(C(F)F)cc1-n1c(N)c(C(N)=O)c2nc3ccccc3nc21
IC50 [1]: > 20000 nM

Cc1ccc(O)c(C)c1-n1c(N)c(C(N)=O)c2nc3cccc(Br)c3nc21
IC50 [1]: < 3 nM

NC(=O)c1c(N)n(-c2cccc3[nH]nnc23)c2nc3ccccc3nc12
IC50 [1]: > 20000 nM

Cc1ccc(O)c(C)c1-n1c(N)c(C(N)=O)c2nccnc21
IC50 [6]: > 30 µM
IC50 [7]: > 30 µM
Papp [8]: 19 10^-6 cm/s
IC50 [9]: > 30 µM
PPB [3]: 81%
CLH [10]: < 3 µL/min
CL free [4]: 81 mL/min/kg
F [5]: 56%
